# From PubChem BioAssay
# Sampled rows, rich in hits. Any-hit rate of the full collection: about 2.2%.
# Jurkat NFkB inh – inhibitors of induced NF-kB luciferase reporter, primary screen, TCR NF-kB activation inhibitor project, cell-based, luminescence, uHTS; Jurkat, PMA/ionomycin-induced NF-kB luciferase reporter; inhibition, % at 4 µM; 0.53% of 330,000 active; AID 435003, 2010; in the data active = inhibition above about 50%
# 697 NFkB inh – inhibitors of PMA/ionomycin-induced NF-kB reporter, 697 cells, primary screen, B-cell NF-kB inhibitor project, cell-based, luminescence, uHTS; 697 B-cell NF-kB luciferase reporter, 16 h; inhibition, % at 4 µM; 0.33% of 330,000 active; in the data active = inhibition above about 35%
# miR-122 sensor – miR-122 Renilla sensor signal increase in Huh7, primary screen, miR-122 inhibitor project, cell-based, single point, plate reader | activation (reporter increase), % at 12.5 µM | Huh7 miR-122 Renilla luciferase sensor, 48 h; neutral wells = 0, positive control = 100 | 0.3% of 340,000 active;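 active = mean replicate activation score at least 90 and every replicate individually at or above 90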;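 also: higher luciferase means less miR-122 activity so hits act as miR-122 inhibitors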
# NR2E3 ag-1 – inhibitors of NR2E3-RetCOR corepressor binding, primary screen, NR2E3 agonist project, biochemical, TR-FRET, GST-NR2E3, biotin-RetCOR; 1536-well; AID 2300, 2010; 0.12% of 320,000 active; inhibition of corepressor binding, % at 4.78 µM;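 active = percent inhibition above the cutoff of mean plus 3 SD of all tested compounds, set per screening campaign, cut at about 20% in these data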;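 also: 0% = DMSO wells and 100% = biotin wells as full block of FRET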
# Target sequence (Q9Y5X4 whole entry, looked up): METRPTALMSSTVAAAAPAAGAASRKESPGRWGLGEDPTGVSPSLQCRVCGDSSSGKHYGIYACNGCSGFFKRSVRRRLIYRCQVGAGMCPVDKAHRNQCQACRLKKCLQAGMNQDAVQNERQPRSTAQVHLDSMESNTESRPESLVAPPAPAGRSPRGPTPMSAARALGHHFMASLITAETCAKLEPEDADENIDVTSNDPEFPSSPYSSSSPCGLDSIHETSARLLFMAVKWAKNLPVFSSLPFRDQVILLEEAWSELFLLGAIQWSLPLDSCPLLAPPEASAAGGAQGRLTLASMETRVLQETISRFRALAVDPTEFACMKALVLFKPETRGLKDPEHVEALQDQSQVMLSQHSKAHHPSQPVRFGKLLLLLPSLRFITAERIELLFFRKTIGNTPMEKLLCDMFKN
#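 system = GST-tagged NR2E3 plus biotinylated RetCOR corepressor | input = 1.35 nM GST-NR2E3 | also added = 7 nM biotin-RetCOR | schedule = 5 h incubation at 4 °C | measured by = TR-FRET with europium anti-GST and streptavidin-D2, 340 nm excitation | read-out = percent loss of FRET ratio relative to control wells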
# FGF22 binding – binders of human FGF22 protein, primary screen, FGF22 synaptogenesis inhibitor project, biophysical, thermal shift, single point. Fibroblast growth factor 22 (Homo sapiens), Q9HCT0. activity (Tm shift, normalised), % at 9.99 µM. 1.5% of 340,000 active. recombinant FGF22 thermal shift, SYPRO orange fluorescence; percent of sucrose octasulfate shift, DMSO zero;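 active = mean Tm shift, scaled 0 neutral to 100 positive control, at about 1.3% or above, every replicate too, limit read from the data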
# NR2E3 ag-2 – NR2E3 agonists in two-hybrid cells, primary screen, cell-based, luminescence, CHO-S, Gal4-NCOR/VP16-NR2E3; Photoreceptor-specific nuclear receptor (Homo sapiens), Q9Y5X4; 0.35% of 360,000 active; luciferase; inhibition of corepressor binding, % at 3.98 µM;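 active = inhibition above the mean of all tested compounds plus 3 SD, cut at about 70% in these data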;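 also: 0% = DMSO with NR2E3 transfected cells and 100% = cells lacking NR2E3 construct; higher means lower luciferase signal from less NR2E3 corepressor binding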
# NR2E3 ag confirm – NR2E3 agonist confirmation in cells, cell-based, luminescence, CHO-S two-hybrid. CHO-S mammalian two-hybrid NR2E3-NCOR, luciferase luminescence. 51% of 2,300 active. shares compounds with NR2E3 ag-2. inhibition, % at 3.98 µM;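 active = average inhibition above a cutoff equal to the mean inhibition of all tested compounds plus one SD, cut at about 70% in these data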;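 also: 0% = DMSO in NR2E3 cells and 100% = DMSO in cells lacking NR2E3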
# GAL4-VP16 luc – GAL4-VP16 reporter modulators, confirmation, counter-screen for NR2E3 agonist project, cell-based, luminescence, CHO-S, high throughput; shares compounds with NR2E3 ag-2; CHO-S GAL4-VP16 luciferase reporter; inhibition, % at 3.98 µM; 29% of 2,300 active; AID 624379, 2012;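 active = mean inhibition above a cutoff equal to the average over all tested compounds plus one standard deviation, cut at about 70% in these data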;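 also: luciferase from a UAS reporter driven by GAL4-VP16 transactivation; 0% = DMSO with VP16-transfected cells and 100% = DMSO with cells lacking VP16; higher means less reporter light so more repression of VP16 activity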
# * hit, by the source's call; nt = not tested or not shown; [ ] = another dose, or the depositor's remark.
SMILES,Jurkat NFkB inh,697 NFkB inh,miR-122 sensor,NR2E3 ag-1,FGF22 binding,NR2E3 ag-2,NR2E3 ag confirm,GAL4-VP16 luc
COc1ccc(Cl)cc1NC(=O)CN(C)C(=O)c1ccc(N2CCCCCC2)c([N+](=O)[O-])c1,6.5,-19.0,-3.0,5.6,-0.3,69.6,42.1,39.4
C[C@@H]1CN([C@H](C)CO)C(=O)c2cc(N(C)C)ccc2O[C@@H](C)CCCCO[C@H]1CN(C)C(=O)Cc1ccccc1,nt,nt,-3.4[16.7 µM],nt,-0.9,nt,nt,nt
COc1ccc(CNC(=O)c2cccc3c(-c4cccc(C(N)=O)c4)coc23)cc1OC,nt,nt,-6.3,nt,-0.8,52.9,64.3,57.0
COc1ccc(NC(=O)N(C)C[C@@H]2OCCCC[C@@H](C)Oc3ccc(NC(=O)c4ccccc4)cc3C(=O)N([C@@H](C)CO)C[C@H]2C)cc1,nt,nt,11.5[16.7 µM],nt,-0.2,nt,nt,nt
O=C(C1CC1)N1[C@@H]2CN(S(=O)(=O)c3ccc(F)cc3)c3ccccc3[C@@H]2[C@@H]1CO,nt,nt,-16.7[16.7 µM],nt,0.1,nt,nt,nt
CN1C(=O)c2cc(NC(=O)c3cccs3)ccc2OC[C@@H]2O[C@H](CC(=O)O)CC[C@H]21,nt,nt,7.5[16.7 µM],nt,nt,nt,nt,nt
S=C(NCCc1ccccc1)Nc1cccc2cnccc12,48.1,33.3,3.8,1.5,-0.1,74.2*,91.4*,78.6*
C[C@H](CO)N1C[C@H](C)[C@H](CN(C)S(=O)(=O)c2ccccc2)Oc2ccc(NS(=O)(=O)c3ccc(F)cc3)cc2CC1=O,nt,nt,1.0[16.7 µM],nt,0.3,nt,nt,nt
O=C1N[C@H](Cc2ccccc2)COC(=O)[C@H](Cc2ccc(F)cc2)CC/C=C/C[C@H]1CC(=O)N(CCO)Cc1ccccc1,4.1,14.2,-0.4,nt,-0.5,55.5,68.7,-1.5
CCC(=O)N(C)C[C@H]1Oc2cc(C#Cc3ccccc3)ccc2S(=O)(=O)N([C@@H](C)CO)C[C@H]1C,nt,nt,-48.4[16.7 µM],nt,-0.1,nt,nt,nt
Cc1ccc(OCC(=O)N2CCc3ccccc3C2)cc1,-14.7,-2.4,-1.8,4.5,-0.1,-23.6,nt,nt
COc1ccc(-n2c(C)cc(C(=O)COC(=O)c3ccc(O)cc3O)c2C)cc1,28.3,-2.1,-5.8,0.3,-0.2,59.4,88.8*,49.1
CCOc1ccc(NS(=O)(=O)c2ccc(C(=O)N3CCCCCC3)cc2)cc1,9.4,-24.0,nt,-3.7,-0.1,73.2*,23.0,47.1
C[C@@H]1CCCCO[C@H](CN(C)C(=O)NC2CCCCC2)[C@@H](C)CN([C@@H](C)CO)C(=O)c2cc(NC(=O)C3CCCCC3)ccc2O1,nt,nt,-3.2[16.7 µM],nt,-0.1,nt,nt,nt
O=S(=O)(NCc1ccccc1)c1ccc(Cl)cc1,-5.3,2.5,nt,-1.3,nt,-6.6,nt,nt
O=S(=O)(NCCC1=CCCCC1)c1cccc(S(=O)(=O)N2CCOCC2)c1,12.0,-7.4,38.6,1.0,nt,12.4,nt,nt
CC1=C/C(=N\NC(=S)Nc2cccnc2)CC(C)(C)C1,nt,nt,-9.5,nt,nt,80.2*,-24.6,0.7
Cc1nnnn1/C(=C\c1ccccc1)C(=O)OCC(=O)Nc1ccc(Cl)cc1F,6.1,8.1,nt,-1.6,-0.2,60.6,49.3,5.4
C[C@@H]1CN([C@H](C)CO)C(=O)Cc2cc(NC(=O)c3ccncc3)ccc2O[C@H]1CN(C)S(=O)(=O)c1cn(C)cn1,nt,nt,-7.8[16.7 µM],nt,0.1,nt,nt,nt
Cc1cc(C)nc(SCC(=O)Nc2sc3c(c2C#N)CCC(C)C3)n1 (centres undefined),10.6,-44.3,7.1,-2.5,nt,70.7*,73.8*,77.3*
CCCNC(=O)N1CC2(CN(CC3CC3)C2)c2c([nH]c3cc(OC)ccc23)[C@H]1CO,nt,nt,nt,nt,-0.1,nt,nt,nt
